Peptide text beside a SMILES is read from it.

The text below walks through data of ChEMBL document CHEMBL1155459, “On-bead screening of a combinatorial fumaric acid derived peptide library yields antiplasmodial cysteine protease inhibitors with unusual peptide sequences” (J Med Chem, 2009).

Assay [1] concerns the target Rhodesain (Trypanosoma brucei rhodesiense) (UniProt Q95PM0). The experiment in a line: Inhibition of Trypanosoma brucei rhodesiense rhodesain after 12 hrs by fluorescence spectroscopy-based on-bead assay. Set-up: concentration or dose not given beside the values. The settings on record: concentration not given here. In a few lines:
(§1)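 Library members on resin (PEGA, theoretical loading 0.40 mmol/g; added as DMSO suspension, 0.64 mM final inhibitor) preincubated with enzyme 12 h, then Cbz-Phe-Arg-AMC 40 μM added; AMC release followed by fluorescence (ex 380/em 460 nm). Kinetics compared with inhibitor-free amino-PEGA resin.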

Assay [2] is described as follows: Inhibition of Plasmodium falciparum falcipain-2 after 12 hrs by fluorescence spectroscopy-based on-bead assay. On the set-up: concentration or dose not given beside the values. The note with it: concentration not given here. In a few lines:
as §1

Rhodesain (Trypanosoma brucei rhodesiense), sequence (Q95PM0 1-450): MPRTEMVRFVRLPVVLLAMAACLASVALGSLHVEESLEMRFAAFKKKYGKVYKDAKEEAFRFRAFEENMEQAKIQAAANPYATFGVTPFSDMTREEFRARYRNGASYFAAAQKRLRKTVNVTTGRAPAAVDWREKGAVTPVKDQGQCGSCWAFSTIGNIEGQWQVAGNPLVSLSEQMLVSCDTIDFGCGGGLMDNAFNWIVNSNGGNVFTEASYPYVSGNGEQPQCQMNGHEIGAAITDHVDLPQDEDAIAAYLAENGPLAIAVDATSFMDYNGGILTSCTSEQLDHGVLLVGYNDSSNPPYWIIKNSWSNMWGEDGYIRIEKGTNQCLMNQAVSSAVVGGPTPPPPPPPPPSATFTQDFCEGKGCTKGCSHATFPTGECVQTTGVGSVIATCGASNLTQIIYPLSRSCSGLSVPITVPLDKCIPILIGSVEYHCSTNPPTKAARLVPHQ

What is called inhibition is how much of the control response was suppressed. Regarding `CC(C)[C@H](NC(=O)[C@@H](NC(=O)[C@@H](NC(=O)[C@H](CC(N)=O)NC(=O)/C=C/C(=O)N[C@@H](C)C(=O)NCC(=O)N[C@@H](Cc1ccccc1)C(=O)O)c1ccccc1)C(C)C)C(N)=O` (HELM PEPTIDE1{[C[C@H](NC(=O)/C=C/C(=O)[*:2])C(=O)NCC(=O)N[C@@H](Cc1ccccc1)C(=O)O].N.[Phg].V.V.[am]}$$$$V2.0), the inhibition in assay [1] turned out to be 37%; in assay [2], 51%.
The like results for `CC(C)[C@H](NC(=O)[C@H](C)NC(=O)[C@H](Cc1ccccc1)NC(=O)[C@H](CCC(N)=O)NC(=O)/C=C/C(=O)N[C@@H](C)C(=O)NCC(=O)N[C@@H](Cc1ccccc1)C(=O)O)C(N)=O` (HELM PEPTIDE1{[C[C@H](NC(=O)/C=C/C(=O)[*:2])C(=O)NCC(=O)N[C@@H](Cc1ccccc1)C(=O)O].Q.F.A.V.[am]}$$$$V2.0) were, in that order, 30% and 25%.
The corresponding values for `CC(C)C[C@H](NC(=O)[C@H](Cc1ccccc1)NC(=O)[C@H](CCC(N)=O)NC(=O)/C=C/C(=O)N[C@@H](C)C(=O)NCC(=O)N[C@@H](Cc1ccccc1)C(=O)O)C(=O)N[C@H](C(N)=O)C(C)C` (HELM PEPTIDE1{[C[C@H](NC(=O)/C=C/C(=O)[*:2])C(=O)NCC(=O)N[C@@H](Cc1ccccc1)C(=O)O].Q.F.L.V.[am]}$$$$V2.0) are 60% and 49%.
The corresponding values for `CC(C)[C@H](NC(=O)[C@@H](NC(=O)[C@H](Cc1ccccc1)NC(=O)[C@H](CCC(N)=O)NC(=O)/C=C/C(=O)N[C@@H](C)C(=O)NCC(=O)N[C@@H](Cc1ccccc1)C(=O)O)C(C)C)C(N)=O` (HELM PEPTIDE1{[C[C@H](NC(=O)/C=C/C(=O)[*:2])C(=O)NCC(=O)N[C@@H](Cc1ccccc1)C(=O)O].Q.F.V.V.[am]}$$$$V2.0) are 45% and 58%.
With `CC[C@H](C)[C@H](NC(=O)[C@H](CCC(N)=O)NC(=O)/C=C/C(=O)N[C@@H](C)C(=O)NCC(=O)N[C@@H](Cc1ccccc1)C(=O)O)C(=O)N[C@@H](C)C(=O)N[C@H](C(N)=O)C(C)C` (HELM PEPTIDE1{[C[C@H](NC(=O)/C=C/C(=O)[*:2])C(=O)NCC(=O)N[C@@H](Cc1ccccc1)C(=O)O].Q.I.A.V.[am]}$$$$V2.0), the inhibition is 29% in assay [1] and 43% in assay [2].
The like results for `CC[C@H](C)[C@H](NC(=O)[C@H](CCC(N)=O)NC(=O)/C=C/C(=O)N[C@@H](C)C(=O)NCC(=O)N[C@@H](Cc1ccccc1)C(=O)O)C(=O)N[C@@H](CC(C)C)C(=O)N[C@H](C(N)=O)C(C)C` (HELM PEPTIDE1{[C[C@H](NC(=O)/C=C/C(=O)[*:2])C(=O)NCC(=O)N[C@@H](Cc1ccccc1)C(=O)O].Q.I.L.V.[am]}$$$$V2.0) were, in that order, 47% and 46%.
With `CC[C@H](C)[C@H](NC(=O)[C@H](CCC(N)=O)NC(=O)/C=C/C(=O)N[C@@H](C)C(=O)NCC(=O)N[C@@H](Cc1ccccc1)C(=O)O)C(=O)N[C@H](C(=O)N[C@H](C(N)=O)C(C)C)C(C)C` (HELM PEPTIDE1{[C[C@H](NC(=O)/C=C/C(=O)[*:2])C(=O)NCC(=O)N[C@@H](Cc1ccccc1)C(=O)O].Q.I.V.V.[am]}$$$$V2.0), the inhibition came out at 38% in assay [1] and 54% in assay [2].
The like results for `CC(C)C[C@H](NC(=O)[C@H](CCC(N)=O)NC(=O)/C=C/C(=O)N[C@@H](C)C(=O)NCC(=O)N[C@@H](Cc1ccccc1)C(=O)O)C(=O)N[C@@H](C)C(=O)N[C@H](C(N)=O)C(C)C` (HELM PEPTIDE1{[C[C@H](NC(=O)/C=C/C(=O)[*:2])C(=O)NCC(=O)N[C@@H](Cc1ccccc1)C(=O)O].Q.L.A.V.[am]}$$$$V2.0) were, in that order, 7% and 54%.
Consider `CC(C)C[C@H](NC(=O)[C@H](CCC(N)=O)NC(=O)/C=C/C(=O)N[C@@H](C)C(=O)NCC(=O)N[C@@H](Cc1ccccc1)C(=O)O)C(=O)N[C@@H](CC(C)C)C(=O)N[C@H](C(N)=O)C(C)C` (HELM PEPTIDE1{[C[C@H](NC(=O)/C=C/C(=O)[*:2])C(=O)NCC(=O)N[C@@H](Cc1ccccc1)C(=O)O].Q.L.L.V.[am]}$$$$V2.0), for which the inhibition in assay [1] was 56%; in assay [2] it was 55%.
The corresponding values for `CC(C)[C@H](NC(=O)[C@H](C)NC(=O)[C@@H](NC(=O)[C@H](CCC(N)=O)NC(=O)/C=C/C(=O)N[C@@H](C)C(=O)NCC(=O)N[C@@H](Cc1ccccc1)C(=O)O)C1CCCCC1)C(N)=O` (HELM PEPTIDE1{[C[C@H](NC(=O)/C=C/C(=O)[*:2])C(=O)NCC(=O)N[C@@H](Cc1ccccc1)C(=O)O].Q.[O=C([C@@H](N[*:1])C1CCCCC1)[*:2]].A.V.[am]}$$$$V2.0) are 39% and 55%.
The corresponding values for `CC(C)C[C@H](NC(=O)[C@@H](NC(=O)[C@H](CCC(N)=O)NC(=O)/C=C/C(=O)N[C@@H](C)C(=O)NCC(=O)N[C@@H](Cc1ccccc1)C(=O)O)C1CCCCC1)C(=O)N[C@H](C(N)=O)C(C)C` (HELM PEPTIDE1{[C[C@H](NC(=O)/C=C/C(=O)[*:2])C(=O)NCC(=O)N[C@@H](Cc1ccccc1)C(=O)O].Q.[O=C([C@@H](N[*:1])C1CCCCC1)[*:2]].L.V.[am]}$$$$V2.0) are 52% and 47%.
The like results for `CC(C)[C@H](NC(=O)[C@@H](NC(=O)[C@@H](NC(=O)[C@H](CCC(N)=O)NC(=O)/C=C/C(=O)N[C@@H](C)C(=O)NCC(=O)N[C@@H](Cc1ccccc1)C(=O)O)C1CCCCC1)C(C)C)C(N)=O` (HELM PEPTIDE1{[C[C@H](NC(=O)/C=C/C(=O)[*:2])C(=O)NCC(=O)N[C@@H](Cc1ccccc1)C(=O)O].Q.[O=C([C@@H](N[*:1])C1CCCCC1)[*:2]].V.V.[am]}$$$$V2.0) were, in that order, 43% and 47%.
In the case of `CC(C)[C@H](NC(=O)[C@H](C)NC(=O)[C@@H](NC(=O)[C@H](CCC(N)=O)NC(=O)/C=C/C(=O)N[C@@H](C)C(=O)NCC(=O)N[C@@H](Cc1ccccc1)C(=O)O)c1ccccc1)C(N)=O` (HELM PEPTIDE1{[C[C@H](NC(=O)/C=C/C(=O)[*:2])C(=O)NCC(=O)N[C@@H](Cc1ccccc1)C(=O)O].Q.[Phg].A.V.[am]}$$$$V2.0), the inhibition in assay [1] was 12%; in assay [2] it was 55%.
The corresponding values for `CC(C)C[C@H](NC(=O)[C@@H](NC(=O)[C@H](CCC(N)=O)NC(=O)/C=C/C(=O)N[C@@H](C)C(=O)NCC(=O)N[C@@H](Cc1ccccc1)C(=O)O)c1ccccc1)C(=O)N[C@H](C(N)=O)C(C)C` (HELM PEPTIDE1{[C[C@H](NC(=O)/C=C/C(=O)[*:2])C(=O)NCC(=O)N[C@@H](Cc1ccccc1)C(=O)O].Q.[Phg].L.V.[am]}$$$$V2.0) are 68% and 30%.
Turning to `CC(C)[C@H](NC(=O)[C@@H](NC(=O)[C@@H](NC(=O)[C@H](CCC(N)=O)NC(=O)/C=C/C(=O)N[C@@H](C)C(=O)NCC(=O)N[C@@H](Cc1ccccc1)C(=O)O)c1ccccc1)C(C)C)C(N)=O` (HELM PEPTIDE1{[C[C@H](NC(=O)/C=C/C(=O)[*:2])C(=O)NCC(=O)N[C@@H](Cc1ccccc1)C(=O)O].Q.[Phg].V.V.[am]}$$$$V2.0), the inhibition in assay [1] was determined as 34%; in assay [2] it was 46%.
For `CC(=O)NC[C@H](NC(=O)/C=C/C(=O)N[C@@H](C)C(=O)NCC(=O)N[C@@H](Cc1ccccc1)C(=O)O)C(=O)N[C@@H](Cc1ccccc1)C(=O)N[C@@H](C)C(=O)N[C@H](C(N)=O)C(C)C` (HELM PEPTIDE1{[C[C@H](NC(=O)/C=C/C(=O)[*:2])C(=O)NCC(=O)N[C@@H](Cc1ccccc1)C(=O)O].[O=C([C@H](CN[*:3])N[*:1])[*:2]].F.A.V.[am]}|PEPTIDE2{[ac]}$PEPTIDE1,PEPTIDE2,2:R3-1:R2$$$V2.0), the inhibition in assay [1] amounted to 17%; in assay [2], 13%.
`CC(=O)NC[C@H](NC(=O)/C=C/C(=O)N[C@@H](C)C(=O)NCC(=O)N[C@@H](Cc1ccccc1)C(=O)O)C(=O)N[C@@H](Cc1ccccc1)C(=O)N[C@@H](CC(C)C)C(=O)N[C@H](C(N)=O)C(C)C` (HELM PEPTIDE1{[C[C@H](NC(=O)/C=C/C(=O)[*:2])C(=O)NCC(=O)N[C@@H](Cc1ccccc1)C(=O)O].[O=C([C@H](CN[*:3])N[*:1])[*:2]].F.L.V.[am]}|PEPTIDE2{[ac]}$PEPTIDE1,PEPTIDE2,2:R3-1:R2$$$V2.0): the inhibition in assay [1] worked out at 52%; in assay [2] it was 43%.
The like results for `CC(=O)NC[C@H](NC(=O)/C=C/C(=O)N[C@@H](C)C(=O)NCC(=O)N[C@@H](Cc1ccccc1)C(=O)O)C(=O)N[C@@H](Cc1ccccc1)C(=O)N[C@H](C(=O)N[C@H](C(N)=O)C(C)C)C(C)C` (HELM PEPTIDE1{[C[C@H](NC(=O)/C=C/C(=O)[*:2])C(=O)NCC(=O)N[C@@H](Cc1ccccc1)C(=O)O].[O=C([C@H](CN[*:3])N[*:1])[*:2]].F.V.V.[am]}|PEPTIDE2{[ac]}$PEPTIDE1,PEPTIDE2,2:R3-1:R2$$$V2.0) were, in that order, 44% and 32%.
The corresponding values for `CC[C@H](C)[C@H](NC(=O)[C@H](CNC(C)=O)NC(=O)/C=C/C(=O)N[C@@H](C)C(=O)NCC(=O)N[C@@H](Cc1ccccc1)C(=O)O)C(=O)N[C@@H](C)C(=O)N[C@H](C(N)=O)C(C)C` (HELM PEPTIDE1{[C[C@H](NC(=O)/C=C/C(=O)[*:2])C(=O)NCC(=O)N[C@@H](Cc1ccccc1)C(=O)O].[O=C([C@H](CN[*:3])N[*:1])[*:2]].I.A.V.[am]}|PEPTIDE2{[ac]}$PEPTIDE1,PEPTIDE2,2:R3-1:R2$$$V2.0) are 26% and 28%.
In the case of `CC[C@H](C)[C@H](NC(=O)[C@H](CNC(C)=O)NC(=O)/C=C/C(=O)N[C@@H](C)C(=O)NCC(=O)N[C@@H](Cc1ccccc1)C(=O)O)C(=O)N[C@@H](CC(C)C)C(=O)N[C@H](C(N)=O)C(C)C` (HELM PEPTIDE1{[C[C@H](NC(=O)/C=C/C(=O)[*:2])C(=O)NCC(=O)N[C@@H](Cc1ccccc1)C(=O)O].[O=C([C@H](CN[*:3])N[*:1])[*:2]].I.L.V.[am]}|PEPTIDE2{[ac]}$PEPTIDE1,PEPTIDE2,2:R3-1:R2$$$V2.0), the inhibition in assay [1] came out at 61%; in assay [2], 32%.
